The nature of one data set: Determination of log D. Type of data set: physicochemical. The following applies: pH 7.4. In short, it runs like this:
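68Ga-labeled peptide conjugate, molar activity adjusted to 1 GBq/μmol, 0.7–1 MBq per test. Partitioned between 1-octanol and 0.05 M phosphate buffer pH 7.4 by vigorous shaking for 2 min. Phases separated by centrifugation; equal aliquots of each phase γ-counted. Run thrice, each in triplicate.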

The format of data set [1] is in vitro ADME. The following applies: pooled human serum, 37 °C; activity in precipitated serum protein pellet. The essentials: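 68Ga-labeled peptide conjugate (20–25 MBq; molar activity set to 1 GBq/μmol) incubated in pooled human serum at 37 °C. Samples taken at 15-min intervals into an equal volume of ice-cold ethanol, held 1 min on ice and centrifuged 90 s. Activity measured in pellet and supernatant; supernatant analyzed by radio-HPLC. Three experiments per radioligand.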

Usually logD stands for the decadic logarithm of the distribution of all forms, ionised or not, between an organic phase and buffer at a given pH. A high value points to a more lipophilic compound.

In the case of `C[C@@H](O)[C@H](NC(=O)[C@@H]1CSSC[C@H](NC(=O)[C@@H](Cc2ccccc2)NC(=O)CN2CCN(CC(=O)O)CCN(CC(=O)O)CCN(CC(=O)O)CC2)C(=O)N[C@@H](Cc2ccc(O)cc2)C(=O)N[C@H](Cc2c[nH]c3ccccc23)C(=O)N[C@@H](CCCCN)C(=O)N[C@@H]([C@@H](C)O)C(=O)N1)C(=O)O` [[^68Ga]Ga‐8, metal not drawn], the log distribution coefficient (logD) in “Determination of log D” (1‐octanol/phosphate buffer) is -4.09 ± 0.07. Besides, in data set [1], the “protein‐associated activity (protein‐bound activity fraction)” value was determined as 19.7±2.2%.

Consider `C[C@@H](O)[C@H](NC(=O)[C@@H]1CSSC[C@H](NC(=O)[C@@H](Cc2ccccc2)NC(=O)CCC(C(=O)O)N2CCN(CC(=O)O)CCN(CC(=O)O)CCN(CC(=O)O)CC2)C(=O)N[C@@H](Cc2ccc(O)cc2)C(=O)N[C@H](Cc2c[nH]c3ccccc23)C(=O)N[C@@H](CCCCN)C(=O)N[C@@H]([C@@H](C)O)C(=O)N1)C(=O)O` (some centres unmarked) [[^68Ga]Ga‐9, metal not drawn], for which the logD in “Determination of log D” was -4.11 ± 0.11. In data set [1], the “protein‐associated activity (protein‐bound activity fraction)” value is 29.0±3.5%.

With `C[C@@H](O)[C@H](NC(=O)[C@@H]1CSSC[C@H](NC(=O)[C@@H](Cc2ccccc2)NC(=O)CC[C@H](C(=O)O)N2CCN(CC(=O)O)CCN(CC(=O)O)CC2)C(=O)N[C@@H](Cc2ccc(O)cc2)C(=O)N[C@H](Cc2c[nH]c3ccccc23)C(=O)N[C@@H](CCCCN)C(=O)N[C@@H]([C@@H](C)O)C(=O)N1)C(=O)O` [[^68Ga]Ga‐10, metal not drawn], in “Determination of log D” (1‐octanol/phosphate buffer), the logD is -3.72 ± 0.02. The “protein‐associated activity (protein‐bound activity fraction)” value in data set [1] is given as 16.9±3.5%.

As for `C[C@@H](O)[C@H](NC(=O)[C@@H]1CSSC[C@H](NC(=O)[C@@H](Cc2ccccc2)NC(=O)CCC(C(=O)O)N2CCN3CCN(CCN(CC(=O)O)CC3)CC2)C(=O)N[C@@H](Cc2ccc(O)cc2)C(=O)N[C@H](Cc2c[nH]c3ccccc23)C(=O)N[C@@H](CCCCN)C(=O)N[C@@H]([C@@H](C)O)C(=O)N1)C(=O)O` (some centres unmarked) [[^68Ga]Ga‐11, metal not drawn], in the data set “Determination of log D”, the log distribution coefficient (logD) is -3.02 ± 0.08. Moreover, the “protein‐associated activity (protein‐bound activity fraction)” value in data set [1] is listed as 15.7±3.6%.
